# Hits are enriched below; roughly 3.3% of the tested compounds scored in any of these assays.
# 5HT1a ag – human 5-HT1a receptor agonists, primary screen, cell-based, CHO, Ga15 NFAT-bla reporter | 5-hydroxytryptamine receptor 1A (Homo sapiens), P08908 | CHO 5-HT1a Ga15 NFAT-bla reporter, FRET ratio; 0% basal, 100% maximal reference agonist | activation, % at 10 µM | actives 0.56% (n = 65,000);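 active = activation above the screen-wide mean activation plus 3 SD, cut at about 19% in these data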;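 note: 0% = DMSO wells and 100% = 5-CT at EC100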
# Target sequence (P08908 whole entry, looked up): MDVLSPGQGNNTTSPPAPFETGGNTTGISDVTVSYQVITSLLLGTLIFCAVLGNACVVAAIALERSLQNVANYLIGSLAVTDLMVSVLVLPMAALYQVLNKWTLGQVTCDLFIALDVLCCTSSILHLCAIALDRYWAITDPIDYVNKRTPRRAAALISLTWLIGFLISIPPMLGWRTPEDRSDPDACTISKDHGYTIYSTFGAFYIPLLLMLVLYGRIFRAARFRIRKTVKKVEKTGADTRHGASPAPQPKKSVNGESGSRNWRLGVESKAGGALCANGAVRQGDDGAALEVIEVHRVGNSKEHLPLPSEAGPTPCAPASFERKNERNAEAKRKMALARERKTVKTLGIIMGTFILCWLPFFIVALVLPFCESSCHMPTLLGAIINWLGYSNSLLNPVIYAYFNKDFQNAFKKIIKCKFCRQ
# 5HT1E ag – 5-HT1E receptor agonists, primary screen, cell-based, HTS. 5-hydroxytryptamine receptor 1E (Homo sapiens), P28566. CHO 5-HT1E Ga15 NFAT-bla reporter, FRET; 0% DMSO wells, 100% control agonist wells. activation, % at 6 µM. actives 0.69% (n = 65,000);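 active = activation above a set limit, the screen-wide mean activation plus 3 SD, cut at about 8.5% in these data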;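 note: 100% = positive control agonist at 1 µM giving full maximal response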
# HEK293 NFkB inh – inhibitors of PMA/ionomycin-induced NF-kB reporter, primary screen, antigen receptor NF-kB inhibitor project, cell-based, HEK-293 luciferase reporter, luminescence; HEK-293 NF-kB luciferase reporter; inhibition, % at 3 µM; actives 0.21% (n = 62,000); AID 465, 2006;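 active = inhibition above the mean of all tested compounds plus 3 SD, cut at about 40% in these data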;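 note: 0% = stimulated DMSO wells and 100% = 10 µM reference inhibitor 5653914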
#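 Material: HEK-293 cells with stable firefly luciferase reporter driven by four HIV NF-kB elements / Also added: PMA plus ionomycin mix as NF-kB-activating stimulus / Compound dosing: 3 µM once, 0.30% DMSO / Times: 1 h pretreatment, 16 h stimulation, 37 °C / Signal: luminescence / Evaluation: per-plate % inhibition versus controls / Benchmarks: DMSO and 10 µM reference inhibitor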
# HTR1E antagonist – 5-HT1E receptor antagonists, primary screen, cell-based, HTS; 5-hydroxytryptamine receptor 1E (Homo sapiens), P28566; CHO 5-HT1E Ga15 NFAT-bla reporter, FRET, antagonist; inhibition, % at 6 µM; actives 0.99% (n = 65,000);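 active = inhibition above a set limit, the mean inhibition across every tested compound plus 3 SD, cut at about 29% in these data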;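 note: signal is the 460 over 535 nm emission ratio of beta-lactamase substrate; 0% = agonist plus DMSO wells and 100% = wells without agonist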
# Jurkat tox 60K – cytotoxicity toward Jurkat T cells, primary screen, cytotoxicity control, cell-based, Jurkat E6.1, 60K MLSMR library | Jurkat E6.1 viability, ATP luminescence, 48 h | inhibition, % at 4 µM | actives 1.2% (n = 56,000) | AID 463, 2006;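 active = inhibition above the mean inhibition of all tested compounds plus 3 SD, cut at about 28% in these data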
# 5-HT1A blocker – human 5-HT1a receptor antagonists, primary screen, cell-based, CHO, Ga15 NFAT-bla reporter | inhibition, % at 10 µM | 5-hydroxytryptamine receptor 1A (Homo sapiens), P08908 | actives 0.68% (n = 62,000) | CHO 5-HT1a Ga15 NFAT-bla reporter, antagonist mode;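 active = inhibition above the mean of all tested compounds plus 3 SD, cut at about 43% in these data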;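 note: receptor stimulated by 5-CT agonist at 100 nM near EC80; beta-lactamase reporter measured by ratiometric fluorescence of a cleavable substrate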
# An asterisk follows results filed as active; nt = not tested or not shown.
SMILES,5HT1a ag,5HT1E ag,HEK293 NFkB inh,HTR1E antagonist,Jurkat tox 60K,5-HT1A blocker
CCOCCCNC(=O)Cn1cc2c(n1)CCCC2,36*,-1,4,-7,-1,15
COC(=O)C(C)Sc1nc(-c2ccc(OC)cc2)nc2c1c(=O)n(C)c(=O)n2C (configuration not stated),-4,1,10,1,0,11
Cc1ccc(S(=O)(=O)NCc2ccncc2)cc1,-2,0,18,1,76*,1
Cc1ccnc(NS(=O)(=O)c2ccc(NS(=O)(=O)Cc3ccccc3)cc2)n1,0,0,-4,5,nt,-11
CCn1cc(C(=O)NCc2ccc(C)o2)c2cc(OC)c(OC)cc2c1=O,1,-1,6,29*,-2,10
CCCc1cc(=O)[nH]c(/N=C(\N)Nc2ccccc2)n1,-3,0,5,6,0,-1
COc1ccc(CNC(=O)C2CC(c3ccc(F)cc3)=NO2)cc1 (configuration not stated),-1,0,13,-1,-2,8
CCOC(=O)Nc1ccc2c(c1)ncn2C1CCCCC1,1,39*,0,19,-2,17
Cc1cc(C)n(-c2nnc(C)n2/N=C/c2ccco2)n1,-5,0,nt,-5,nt,nt
Cc1ccc(OCCN2CCN(C(=O)CCC(=O)Nc3nnc(C(C)C)s3)CC2)cc1,3,2,7,12,55*,1
COc1cc(C)c(C(C)C)cc1S(=O)(=O)n1cnc(C)c1,-4,0,13,27,85*,20
CCOC(=O)c1ccccc1NC(=O)CSc1nc2ccccc2n1CC(=O)N1CCCC1,0,-1,25,28,-2,7
O=C(Cn1cc2c(n1)CCCCC2)NC1CCN(Cc2ccccc2)CC1,29*,0,15,-1,2,7
Cc1cc(NC(=O)CSc2cn(CCNC(=O)c3ccccc3)c3ccccc23)no1,-1,0,8,-4,-8,1
CCOC(=O)c1ccccc1NC(=O)c1cc(S(=O)(=O)N2CCOCC2)ccc1F,2,0,13,29*,1,12
c1csc(CCNc2ncnc3sc4c(c23)CCC4)c1,3,1,16,16,40*,32
Cn1c(=O)cc(OCC(=O)N2CCC(N3CCCCC3)CC2)c2ccccc21,-5,0,18,2,6,-3
CCCCOc1ccccc1C1C(C(=O)OC)=CN(CC)C=C1C(=O)OC,40*,7,7,-7,1,-10
Cc1cc(Oc2ccccc2)nc2ccc(O)cc12,-3,-1,-2,9,6,16
COc1ccccc1-c1nnc2sc(-c3cc4ccccc4o3)nn12,-2,0,25,36*,87*,19
COc1ccc(S(=O)(=O)N2CCCCCC2)cc1C(=O)OCc1c(C)noc1C,4,0,15,14,3,-7
Cc1noc(C)c1COC(=O)c1cccc(S(=O)(=O)N2CCCCCC2)c1,1,0,25,15,40*,-1
COc1ccc(C(=O)N2c3cc4c(cc3C(C)=CC2(C)C)OCO4)cc1,-1,-1,20,5,-1,54*
CCOc1ccccc1NC(=O)N1CCCC1C(=O)Nc1ccc(-n2cnnn2)c(C)c1 (configuration not stated),-1,1,15,2,nt,0
O=C(Nc1cccc(-c2cn3ccsc3n2)c1)c1ccccc1,-1,83*,-3,4,-1,2
SMILES,5HT1a ag,5HT1E ag,HEK293 NFkB inh,HTR1E antagonist,Jurkat tox 60K,5-HT1A blocker
Cn1c(=O)c2c(nc(NCCO)n2CCc2ccccc2)n(C)c1=O,-1,0,19,-6,32*,3
CC(=O)CC1OC(=O)C(Br)=C1NCc1ccccc1 (configuration not stated),-1,0,10,13,49*,69*
COc1ccc(-n2nnnc2S(=O)(=O)CC(=O)N2CCCCC2)cc1,-1,-1,17,69*,23,92*
O=C(NCc1ccco1)c1cccc2ccccc12,-3,-1,2,11,-5,9
O=C(O)C1CCCN1S(=O)(=O)c1ccc(Cl)c(Cl)c1 (configuration not stated),-1,44*,5,-1,-1,10
O=C(Nc1ccc(S(=O)(=O)N2CCCCCC2)cc1)C1CCCO1 (configuration not stated),-2,-1,4,-2,1,-5
COc1ccc(Cc2nnc(NC(=O)c3ccco3)s2)cc1OC,0,0,3,-3,-2,-4
CCOC(=O)C1CCN(S(=O)(=O)c2c(C)n[nH]c2C)CC1,-2,1,-6,-10,-14,-4
CC(=O)Nc1ccc(S(=O)(=O)N(C)c2ccccc2)cc1,-1,0,15,2,4,-5
COC(=O)c1ccccc1NC(=O)Nc1cnccn1,-2,-1,-6,2,-6,2
CC1(C)Cc2cccc(OCC(O)CN3CCN(c4ccccn4)CC3)c2O1 (configuration not stated),21*,0,3,-4,-13,11
COCc1cc(CN2CCCC2)c(O)c2ncccc12,0,2,6,16,43*,5
CC1CCN(Cc2nc3c(c(=O)n(C)c(=O)n3C)n2CCCc2ccccc2)CC1,-3,1,11,3,-3,17
CCOC(=O)C1CCN(c2cc(=O)n(Cc3ccc(F)cc3)c(=O)[nH]2)CC1,5,0,-4,-9,-4,0
CCn1c(SCC(=O)c2c[nH]c3ccccc23)nnc1-c1cccs1,-1,0,8,6,58*,26
CC1(C)CC(=O)C2=C(C1)Nc1ccccc1NC2c1nc2ccccc2[nH]1 (configuration not stated),0,0,2,34*,4,-6
COc1ccc(CN2CCN(c3cccc(C)c3C)CC2)cc1OC,29*,24*,13,11,3,6
Cc1ccc(C)c(-n2nnnc2Sc2nnnn2-c2ccccc2)c1,-1,-1,16,25,30*,46*
